In the RNAGym collection of RNA variant scans (doi:10.1126/science.aae0568) one finds yeast fitness data, which are given here for 37 variants.

The chains are these.
B1: tRNA (parent)
chain: GUUCCGUUGGCGUAAUGGUAACGCGUCUCCCUCCUAAGGAGAAGACUGCGGGUUCGAGUCCCGUACGGAACG

Variants at the floor of the assay were thinned out.

The variants in this data set derive from B1. Nature of the data set: yeast fitness relative to wild type (ratio to wild type); higher = fitter; tRNA-Arg(CCU), competitive growth, 37 C, YPD. Put shortly:
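A pool of Saccharomyces cerevisiae strains, each with a tRNA-Arg(CCU) gene variant at the native genomic locus, was competed in YPD at 37°C for 24 hours across six parallel replicates. The variants had been chemically synthesised at a 3% per-site mutation rate over 69 sites, and gene amplicons before and after competition were read by 100-nucleotide paired-end sequencing. Darwinian fitness relative to wild type rested on changes in genotype frequencies. Genotypes required ≥ 100 starting reads, and estimates < 0.5 were set to 0.5.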
Consider GUGCCGUUGGCGUAAUGGUAAAGCCUCUCCCUUCUAAGGAGAAGACUGCGGGUUCGAGUCCCGUACGGCACG, for which the yeast fitness was 0.507. With GAUCCGUUGGCGACAUGGUAACGCGUCUCCCUUCUAAGGAGAAGACUGCGGCUUCGAGUCCCGUACGGAACG the figure was at most 0.5. With GUUCCGUUGGCGUAAUGGUAACGCGUCUCUUUCCUCAGGAGAAGACUGCGGGUUCGAGUCCCGUACGGAACG the figure was at most 0.5; with GUUCCGUAGGCGUAAUGGUAACGCGUCUCCCGCCUAGGGAGAAGACUGCGGGUGCAAGUCCCGUACGGAACG, at most 0.5. With GUUUCGUUGGCGUAAUGGUAACGCGUCUUCCUCCUAAGGAGAAGACUGCGGGUUCGAGUCCUGCUCGGAACG the figure was at most 0.5; with GUUCCGUUGGCGUAAUGGUAACGCGUCACCCUCCUAAGGAGAAGACUGCGGAUUCGAGUCCCGUACGGAACG, 0.705.

With GUUCCGUUGGCGUAAUGGUAACGCCUCUCCCUCGUAAGGAGAAGACUGCGGGUUCGAGUCUCGUAGGGAACG, the yeast fitness is at most 0.5. In the case of GUUCGGUUGGCGUAAUGGUAACGCGUCUCCCUCCUAUGGAGAAGACUGCGGGUUCGAGUCCCGUACGGAACG, the yeast fitness came to 0.726. In the case of GUUCCGUUGGCGUAGUGGUGACGCGUAUCCCUCCUAAGGGGAAGCCUGCGGGUUCGAGUCCCGUACGGAACG, the yeast fitness was found to be 0.503. With GUUUCGUUGGCGUAAUGGUAACGCGUCUCCCUCCUAAGGGGGAGACUGCGGGUUCGCGUCCCGUAUGGAACG the figure was at most 0.5. GUUCCGUUGGGGUCAUGGUAACGCGUCUCGCUCCUAAGGAGAAGGCUGCGGGUUCGGGUCCCGUACGGAACG: the yeast fitness is at most 0.5.

Take GUUCCGUUGGCGUAAUGGUAACGCGUCACCCUCCUAAGGUGAAGACUGUGGGUUCGAGUACCAUACGGAACG: the yeast fitness was at most 0.5.

In the case of GUUCCGUUGGCGUAAUGGUAACGCGUCUCCCUCCUAAGGAGAACACUGCGGGUACGAGUCCCGUACGGAACG, the yeast fitness turned out to be 0.667.

Take GUUGCGUUGGCGUAAUGGUAACCCGUCUCCCUCCUAAGGAGAAGACUGCGGGUUCGAGUCUCGUACGGAACG: the yeast fitness was at most 0.5. On to GUUCCGUUGGCGUAAUGGUAACGCGUUUCCCUCCUAAGGAGAAGGCUGGGGGUUCGAGUCCCGUCCGGAACG, for which the yeast fitness is at most 0.5. Consider GUUACGUUGGCGUAAUGGUAACGCGUCUCCCUUCUAAGGAGAAGACUGCGGGUUCGAGUGCCGUACGGAACG, for which the yeast fitness is 0.601.

GUUCGGUUGGAGUAAUGGUAACGCGCCUCCCUCCUAAGGUGAAGACUGCGGGUUCGAGUCCCGCACGGAACG: the yeast fitness is at most 0.5. Take GUUCCGUCGGCGUAAUGGUAACGCGUCUCCCUCCUAAGGAGAAGACUGCGGGUUCAAGUCCCGUACGGAACG: the yeast fitness was 1.06. With GUUCCGUUGGCGUAAUGGUAACGCGUCUGCCUCCUAAGGAGAAGACUGCGGGUUAGAGUCCCGCACGGAACG the figure was at most 0.5; with GUUCCGAUGGCGUACUGGUAACCCGUUUCCCUCCUAAGGAGAAGACUGCGGGUUCAAGUCACGUACGGAACG, 0.602; with GUUCCGUAGGCGUAAUGGUAACGCGUCCCCCUCCUAAGGAGAAGACUGCGGGUUCGAGUCACGUACCGAACG, at most 0.5. With GUUCCGAUGGCGUAAUGGUAACGCGUCUCUCUCCUAAGGAGAAGACUGCGGGUUCGAGUCCCGUAUGGAACG the figure was at most 0.5; with GUUCCGUUGGCGUAAUGGUAACGCGUCUCCCUCCUAAGGAGAAGACUGCGGGUUCGAGUCCCAUACGCAACG, 0.883; with GUUCCGUUGGGGUAAUAGCAACGCGUCUCCCUCCUAAGGAGAAGACUGCGGGUUCGAGUCCCGUACGGAACG, at most 0.5. With GUUCCGUUGGAGUAAUGGUAACGCGUCUCCCUCCUAAGGAGAAGACUGCGGGUUCGAGUCCCGCACGGAACG the figure was 0.638; with GUUCCGUUGGCGUAAUGGUAACGCGUCUCCCUCCUAACGAGAAGACUGCGGGUUCGACUCCCGUACGGUACG, 0.714; with GUUUCGUUGGCGUAAUGGUAACGCGUCUCCUUCCUAAGGAGAGGACUGCGGGUUCGAGUCACAUUGGGAACG, 0.575.

Turning to GUUCCGUCGGCGUAAUGGCAACGCGUCUCCCUCCUAAGGAGAAGACUGCGGGUACGAGUCCCGUACGGAACG, the yeast fitness turned out to be 0.542.

Turning to GCUCGGUUGGCGUAAUGGUAACGCGUCUCCCUCCUAAGGAGAAAAAUGCGGAUUCGAGUCCCGUAUGGAACG, the yeast fitness is at most 0.5.

As to GUUCCGUUGGCGCAAGGGUAACGCGUCUCCCUCCUAAGGAGAAGACUGCGGGUUCGAGUCCCGUACGGAUCG, the yeast fitness is 0.595.

With GUUCCGUUGGCGUAAUGGUAACGCGUGUCCCUCGUAAGGAGAAGACUGCGGGUACGAGUCCCGUACGGAUCG, the yeast fitness was at most 0.5. With GUUCCGUUGGUGUAAUGGUAACGCGUCUCCCUCCUGAGGAGAAGACUGCGGGUUCGAGUCCCGUACGGAACG, the yeast fitness worked out at 0.822. With GUUCCGUUGGCGUAAUGGUAACGCGCGUCCCUCCUAAGGAGAAGACUGCGGGUUCGAGUCCCGUACGGAACG the figure was 0.588; with GUUCCGUUGGCGUAAGGGUAACGCGUCUCCUUCCUAAGGAGAAGACUGCGCGUUCGAGUCCCGUCCGGAACG, at most 0.5. Take GUUCUGUUGGCGUAAUGGUCACGCGUCUCCCUCCUAAGGAGAAGACUGCGGGUUCGAGUCCCGUAUGGAACG: the yeast fitness worked out at 0.616. With GUUCUGUUGGCGUAAUGGUAACGCGUCUCCCUCCUAAGGAGAAGACUGCGGGUUCGAGUCCCGUGCGGAACG the figure was 0.94. With GUUCCGUUGGCGUAAUGGUAACGGGUCUCCCUCCUAAGGAGAAGAGUACGGGUUUGAGUCCCGAACGGCACG the figure was 0.5.
